# Test results taken from ChEMBL document CHEMBL2203144, “Synthesis and evaluation of antimicrobial activity of 4H-pyrimido[2,1-b]benzothiazole, pyrazole and benzylidene derivatives of curcumin” (Eur J Med Chem, 2012).
# Activity calls are given as the source filed them. The calls are words filed in the database; no cut-off is given here.
# Legend:
# [1] = tested on: Aspergillus niger; experiment: Antifungal activity against Aspergillus niger after 72 hrs by agar disk diffusion method; format: functional
# How it was run: (§1)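 Sterile filter-paper discs dipped in the acetone dilutions of compound (20–0.315 µM/mL), then dried to remove acetone. Sabouraud dextrose agar plates spread with 1 mL fungal culture. Discs placed aseptically; one drug-free disc served as growth control; fluconazole reference. Plates incubated upright 72 h at 28 °C. Zone of inhibition measured in mm with a scale.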
# [2] = tested on: Aspergillus fumigatus; experiment: Antifungal activity against Aspergillus fumigatus after 72 hrs by broth dilution method; format: functional
# How it was run: (§2)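 Compounds and fluconazole reference were dissolved in acetone at 120 µM/mL and serially diluted to 20–0.315 µM/mL. 10 µL compound plus 10 µL fungal culture broth added to 150 µL Sabouraud dextrose medium per well. Optical density recorded, then incubated 72 h at 28 °C. MIC95 taken from absence of turbidity. Acetone-at-same-dilution solvent control.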
# [3] = tested on: Aspergillus niger; experiment: Antifungal activity against Aspergillus niger after 72 hrs by broth dilution method; format: functional; how it was run: as §2
# [4] = tested on: Aspergillus flavus; experiment: Antifungal activity against Aspergillus flavus after 72 hrs by broth dilution method; format: functional; how it was run: as §2
# [5] = tested on: Aspergillus flavus; experiment: Antifungal activity against Aspergillus flavus after 72 hrs by agar disk diffusion method; format: functional; how it was run: as §1
# [6] = tested on: Aspergillus fumigatus; experiment: Antifungal activity against Aspergillus fumigatus after 72 hrs by agar disk diffusion method; format: functional; how it was run: as §1
# [7] = tested on: Pseudomonas aeruginosa; experiment: Antibacterial activity against Pseudomonas aeruginosa ATCC 23564 after 24 hrs by broth microdilution method; format: functional
# How it was run: (§3)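 Microwell broth dilution in brain heart infusion broth (nutrient broth adjusted to pH 7.0). Inoculum from 16 h cultures, adjusted to 0.5 McFarland (1.5 × 10⁸ CFU/mL). 10 µL compound (serial dilutions 20 down to 0.625 or 0.312 µM/mL) plus 10 µL culture added to 150 µL broth. Incubated 24 h at 37 °C. MIC95 is the lowest concentration with no turbidity. Ciprofloxacin reference; inoculum and broth controls.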
# [8] = tested on: Providencia rettgeri; experiment: Antibacterial activity against Providencia rettgeri DRDE after 24 hrs by broth microdilution method; format: functional; how it was run: as §3
# [9] = tested on: Escherichia coli; experiment: Antibacterial activity against Escherichia coli ATCC 35218 after 24 hrs by broth microdilution method; format: functional; how it was run: as §3
# [10] = tested on: Salmonella typhi; experiment: Antibacterial activity against Salmonella typhi ATCC 15499 after 24 hrs by broth microdilution method; format: functional, Salmonella enterica subsp. enterica serovar Typhi
# How it was run: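 Broth microdilution in brain heart infusion broth in microwells. Inoculum was prepared from 16 h cultures adjusted to the 0.5 McFarland standard (1.5 × 10⁸ CFU/mL). Compounds were serially diluted from 20 down to 0.625 µM/mL and added to the broth, followed by the bacterial culture. Plates were incubated 24 h at 37 °C, with optical density read. MIC95 was the lowest concentration giving no turbidity. Inoculum and broth controls were included.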
# [11] = tested on: Bacillus cereus; experiment: Antibacterial activity against Bacillus cereus MTCC 7350 after 24 hrs by broth microdilution method; format: functional; how it was run: as §3
# [12] = tested on: Staphylococcus aureus; experiment: Antibacterial activity against Staphylococcus aureus ATCC 11632 after 24 hrs by broth microdilution method; format: functional; how it was run: as §3
# [13] = Cytotoxicity against human L123 cells after 48 hrs by MTT assay; format: cell-based
# How it was run: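 MTT assay. 2×10³ cells per well in MEM + 10% FBS, attached 24 h, then treated at 5, 10, 20, 50 and 100 µM/mL for 48 h; controls received medium with 0.2% DMSO. Duplicate treatments. Cells PBS-washed, given MTT (stock 1 mg/mL) for 4 h at 37 °C. Formazan dissolved in DMSO, read at 590 nm. IC50 is the concentration reducing viability by 50%.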
# [14] = Salmonella enterica subsp. enterica serovar Typhi
Compound,inhibition zone (IZ) [1],MIC95 [2],MIC95 [3],MIC95 [4],inhibition zone (IZ) [5],inhibition zone (IZ) [6],MIC95 [7],MIC95 [8],MIC95 [9],MIC95 [10] [uM/ml],MIC95 [11],MIC95 [12],IC50 [13] [uM/ml],"MIC95 [10, 14]"
OC(Cn1cncn1)(Cn1cncn1)c1ccc(F)cc1F [FLUCONAZOLE],18 mm,1.25 uM/ml,2.5 uM/ml,1.25 uM/ml,25 mm,22 mm,–,–,–,–,–,–,–,–
COc1cc(/C=C/C(=O)C(=Cc2ccccc2)C(=O)/C=C/c2ccc(O)c(OC)c2)ccc1O,inactive,2.5 uM/ml,inactive,inactive,inactive,15 mm,inactive,0.625 uM/ml,1.25 uM/ml,2.5,0.625 uM/ml,1.25 uM/ml,–,–
COc1cc(/C=C/C(=O)C(=Cc2ccccc2O)C(=O)/C=C/c2ccc(O)c(OC)c2)ccc1O,17 mm,2.5 uM/ml,2.5 uM/ml,inactive,inactive,20 mm,1.25 uM/ml,1.25 uM/ml,2.5 uM/ml,5,1.25 uM/ml,1.25 uM/ml,50,–
COc1cc(/C=C/C(=O)C2=C(/C=C/c3ccc(O)c(OC)c3)N=C3Sc4ccccc4N3C2c2ccc(O)c(OC)c2)ccc1O (centres undefined),inactive,inactive,inactive,12 uM/ml,11 mm,inactive,5 uM/ml,10 uM/ml,10 uM/ml,10,2.5 uM/ml,inactive,–,–
COc1cc(C=C(C(=O)/C=C/c2ccc(O)c(OC)c2)C(=O)/C=C/c2ccc(O)c(OC)c2)ccc1O,inactive,inactive,inactive,1.25 uM/ml,20 mm,inactive,2.5 uM/ml,2.5 uM/ml,inactive,5,1.25 uM/ml,2.5 uM/ml,> 100,–
COc1cc(/C=C/C(=O)C2=C(/C=C/c3ccc(O)c(OC)c3)N=C3Sc4ccccc4N3C2c2ccc(O)cc2)ccc1O (centres undefined),inactive,5 uM/ml,inactive,inactive,inactive,12 mm,10 uM/ml,inactive,5 uM/ml,20,2.5 uM/ml,1.25 uM/ml,–,–
COc1cc(/C=C/C(=O)C2=C(/C=C/c3ccc(O)c(OC)c3)N=C3Sc4ccccc4N3C2c2ccc(C)cc2)ccc1O (centres undefined),inactive,inactive,inactive,inactive,inactive,inactive,inactive,20 uM/ml,10 uM/ml,–,5 uM/ml,20 uM/ml,–,inactive
COc1cc(/C=C/C(=O)C2=C(/C=C/c3ccc(O)c(OC)c3)N=C3Sc4ccccc4N3C2c2ccc(Cl)cc2)ccc1O (centres undefined),inactive,inactive,inactive,inactive,inactive,inactive,20 uM/ml,inactive,10 uM/ml,–,5 uM/ml,inactive,> 100,inactive
COc1cc(/C=C/C(=O)C2=C(/C=C/c3ccc(O)c(OC)c3)N=C3Sc4ccccc4N3C2c2ccccc2)ccc1O (centres undefined),inactive,inactive,inactive,inactive,inactive,inactive,10 uM/ml,20 uM/ml,inactive,20,5 uM/ml,20 uM/ml,> 100,–
COc1cc(/C=C/C(=O)C2=C(/C=C/c3ccc(O)c(OC)c3)N=C3Sc4ccccc4N3C2c2ccc([N+](=O)[O-])cc2)ccc1O (centres undefined),10 mm,20 uM/ml,10 uM/ml,inactive,inactive,15 mm,10 uM/ml,10 uM/ml,5 uM/ml,20,2.5 uM/ml,inactive,> 100,–
COc1cc(/C=C/c2cc(/C=C/c3ccc(O)c(OC)c3)n(C(=O)c3ccncc3)n2)ccc1O,18 mm,inactive,2.5 uM/ml,2.5 uM/ml,22 mm,inactive,1.25 uM/ml,inactive,2.5 uM/ml,5,inactive,1.25 uM/ml,> 100,–
COc1cc(/C=C/c2cc(/C=C/c3ccc(O)c(OC)c3)n(C(N)=O)n2)ccc1O,15 mm,1.25 uM/ml,5 uM/ml,inactive,inactive,20 mm,5 uM/ml,2.5 uM/ml,2.5 uM/ml,–,inactive,inactive,–,inactive
COc1cc(/C=C/c2cc(/C=C/c3ccc(O)c(OC)c3)n(C(N)=S)n2)ccc1O,22 mm,2.5 uM/ml,2.5 uM/ml,1.25 uM/ml,20 mm,25 mm,2.5 uM/ml,1.25 uM/ml,inactive,2.5,0.625 uM/ml,1.25 uM/ml,–,–
COc1cc(/C=C/C(=O)CC(=O)/C=C/c2ccc(O)c(OC)c2)ccc1O [CURCUMIN],9 mm,20 uM/ml,20 uM/ml,inactive,inactive,12 mm,inactive,20 uM/ml,20 uM/ml,20,10 uM/ml,20 uM/ml,–,–
O=C(O)c1cn(C2CC2)c2cc(N3CCNCC3)c(F)cc2c1=O [CIPROFLOXACIN],–,–,–,–,–,–,1.25 uM/ml,1.25 uM/ml,1.25 uM/ml,2.5,0.625 uM/ml,1.25 uM/ml,–,–
